Experimental data as given in ChEMBL document CHEMBL3244388, “Synthesis and antihypertensive activity of 2-benzamido-1,2,3,4,6,7,12,12b-octahydroindolo[2,3-a]quinolizines” (J Med Chem, 1979).
Activity calls are given as the source filed them. The rule behind the calls is not given here.

Key:
Rattus norvegicus [1] = experiment: Antihypertensive activity in spontaneous hypertensive rat assessed as change in systolic blood pressure at 25 mg/kg, po administered […] measured 2 hrs post last dose on day 3 by tail-cuff method relative to vehicle-treated control; type: functional, Artery
In short: (§1)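 Spontaneously hypertensive rats, pre-trained for 2 weeks; animals with baseline below 175 mmHg excluded. Oral dosing at 0 h on days 1, 2 and 3, six rats per group. After warming (20 min, 40 °C), systolic pressure was read by tail-cuff with microphone, 3–5 readings averaged. Readings at 0 h on days 1 and 3 and 2 h post-dose on day 3 were compared with 0-h controls by paired t test; a drop over 15 mmHg counted as active.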

Rattus norvegicus [2] = experiment: Antihypertensive activity in spontaneous hypertensive rat assessed as change in systolic blood pressure at 50 mg/kg, po […] measured 2 hrs post last dose on day 3 by tail-cuff method relative to vehicle-treated control; type: functional, Artery; in short: as §1
Rattus norvegicus [3] = experiment: Toxicity in spontaneous hypertensive rat assessed as mortality at 50 mg/kg, po administered on […] measured 2 hrs post last dose on day 3; type: organism-based; parameters: dose 50 mg/kg, route oral; conditions: in vivo
In short: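 Genetically spontaneously hypertensive rats, each trained for 2 weeks to set baseline; animals below 175 mmHg were excluded. Groups of six were dosed orally at 0 h on days 1, 2 and 3. Systolic pressure was read by indirect tail-cuff after 20 min conditioning at 40 °C, 3–5 readings averaged, at 0 h on days 1 and 3 and 2 h post-dose on day 3.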

Rattus norvegicus [4] = experiment: Antihypertensive activity in spontaneous hypertensive rat assessed as change in systolic blood pressure at 15 mg/kg, po […] measured 2 hrs post last dose on day 3 by tail-cuff method relative to vehicle-treated control; type: functional, Artery; in short: as §1
Rattus norvegicus [5] = experiment: Antihypertensive activity in spontaneous hypertensive rat assessed as change in systolic blood pressure at 10 mg/kg, po […] measured 2 hrs post last dose on day 3 by tail-cuff method […]; type: functional, Artery; in short: as §1
Rattus norvegicus [6] = experiment: Antihypertensive activity in spontaneous hypertensive rat assessed as change in systolic blood pressure at 5 mg/kg, po administered […] measured 2 hrs post last dose on day 3 by tail-cuff method relative to vehicle-treated control; type: functional, Artery; in short: as §1
Felis catus = species on record: Felis catus; experiment: Inhibition of cat spleen alpha-adrenergic receptor; type: tissue-based
Canis familiaris = experiment: Inhibition of alpha-adrenergic receptor in iv dosed dog; type: functional, organism-based; conditions: Canis lupus familiaris

Structure (SMILES) | Activity (Rattus norvegicus [1]) [mmHg] | Activity (Rattus norvegicus [2]) [mmHg] | also measured
c1ccc(N[C@H]2CCN3CCc4c([nH]c5ccccc45)[C@@H]3C2)cc1 | 5.75 | – | –
Cc1cccc(C(=O)N[C@H]2CCN3CCc4c([nH]c5ccccc45)[C@@H]3C2)c1 | -53 | – | –
CN(C(=O)c1ccccc1Cl)C1CCN2CCc3c([nH]c4ccccc34)[C@@H]2C1 (stereo partly drawn) | -13 | – | –
O=C(N[C@@H]1CCN2CCc3c([nH]c4ccccc34)[C@@H]2C1)c1ccc(F)cc1 | -24 | – | –
CC(=O)NC1CCN2CCc3c([nH]c4ccccc34)[C@@H]2C1 (stereo partly drawn) | – | -20 | –
NC1CCN2CCc3c([nH]c4ccccc34)[C@@H]2C1 (stereo partly drawn) | -9.5 | – | –
O=C(NC1CCN2CCc3c([nH]c4ccccc34)[C@@H]2C1)c1ccco1 (stereo partly drawn) | – | 0 | –
O=C(Nc1ccccc1)N[C@@H]1CCN2CCc3c([nH]c4ccccc34)[C@@H]2C1 | – | -22 | –
CN(C(=O)c1ccc(F)cc1)C1CCN2CCc3c([nH]c4ccccc34)[C@@H]2C1 (stereo partly drawn) | – | -20 | –
O=C(N[C@@H]1CCN2CCc3c([nH]c4ccccc34)[C@@H]2C1)c1cccc(C(F)(F)F)c1 | – | -3 | –
CCN(C(=O)c1ccccc1)C1CCN2CCc3c([nH]c4ccccc34)[C@@H]2C1 (stereo partly drawn) | -92 | -83 | –
O=C1c2ccccc2CN1[C@@H]1CCN2CCc3c([nH]c4ccccc34)[C@@H]2C1 | – | 2 | –
O=C(N[C@@H]1CCN2CCc3c([nH]c4ccccc34)[C@@H]2C1)c1ccc2c(c1)OCO2 | – | -52 | –
c1ccc2c3c([nH]c2c1)[C@@H]1CC(NC2CC2)CCN1CC3 (stereo partly drawn) | – | -25 | –
CCn1c2c(c3ccccc31)CCN1CCC(NC)C[C@@H]21 (stereo partly drawn) | – | -30 | –
Cc1ccccc1C(=O)N(C)C1CCN2CCc3c([nH]c4ccccc34)[C@@H]2C1 (stereo partly drawn) | – | -44 | –
Nc1ccc(C(=O)N[C@@H]2CCN3CCc4c([nH]c5ccccc45)[C@@H]3C2)cc1 | – | -31 | –
CN(C#N)[C@@H]1CCN2CCc3c([nH]c4ccccc34)[C@@H]2C1 | – | -51 | Activity (Rattus norvegicus [3]): Toxic
CN(C(=O)c1ccccc1)[C@H]1CCN2CCc3c([nH]c4ccccc34)[C@@H]2C1 | – | – | Activity (Rattus norvegicus [4]): -17 mmHg
COc1ccc(C(=O)N(C)[C@@H]2CCN3CCc4c([nH]c5ccccc45)[C@@H]3C2)cc1 | -72 | -50 | Activity (Rattus norvegicus [5]): -86 mmHg; Activity (Rattus norvegicus [6]): -53 mmHg; inhibition (Felis catus): Active; inhibition (Canis familiaris): Active
COc1cccc(C(=O)N[C@@H]2CCN3CCc4c([nH]c5ccccc45)[C@@H]3C2)c1 | – | -18 | –
CN(C(=O)c1ccccc1)[C@@H]1CCN2CCc3c([nH]c4ccccc34)[C@@H]2C1 | – | -103 | Activity (Rattus norvegicus [5]): -41 mmHg; Activity (Rattus norvegicus [6]): -19 mmHg; inhibition (Felis catus): Active; inhibition (Canis familiaris): Active
COc1cc(C(=O)N[C@@H]2CCN3CCc4c([nH]c5ccccc45)[C@@H]3C2)cc(OC)c1OC | -25 | – | –
Cl.O=C(N[C@@H]1CCN2CCc3c([nH]c4ccccc34)[C@@H]2C1)c1ccc([N+](=O)[O-])cc1 | – | 15 | –
O=C(N[C@H]1CCN2CCc3c([nH]c4ccccc34)[C@@H]2C1)c1ccccc1Br | – | 18 | –

Structure (SMILES) | Activity (Rattus norvegicus [1]) [mmHg] | Activity (Rattus norvegicus [2]) [mmHg] | also measured
CNC1CCN2CCc3c([nH]c4ccccc34)[C@@H]2C1 (stereo partly drawn) | – | -18 | –
CN(C(=O)c1ccc(Cl)cc1)C1CCN2CCc3c([nH]c4ccccc34)[C@@H]2C1 (stereo partly drawn) | – | -6 | –
Cl.O=C(NC1CCN(CCc2c[nH]c3ccccc23)CC1)c1ccccc1 [INDORAMIN HYDROCHLORIDE] | – | -79 | –
c1ccc(CNC2CCN3CCc4c([nH]c5ccccc45)[C@@H]3C2)cc1 (stereo partly drawn) | -8 | -53 | –
CCCNC1CCN2CCc3c([nH]c4ccccc34)[C@@H]2C1 (stereo partly drawn) | – | 27 | –
CN(Cc1ccccc1)[C@@H]1CCN2CCc3c([nH]c4ccccc34)[C@@H]2C1 | – | -54 | –
Cc1ccccc1C(=O)N[C@@H]1CCN2CCc3c([nH]c4ccccc34)[C@@H]2C1 | – | 13 | –
Cc1ccc(C(=O)N[C@H]2CCN3CCc4c([nH]c5ccccc45)[C@@H]3C2)cc1 | -32 | – | –
COc1ccc(C(=O)N[C@@H]2CCN3CCc4c([nH]c5ccccc45)[C@@H]3C2)cc1 | 10 | – | –
CCCN(C(=O)c1ccccc1)C1CCN2CCc3c([nH]c4ccccc34)[C@@H]2C1 (stereo partly drawn) | – | -16 | –
CN(C(=O)c1cccc(Cl)c1)C1CCN2CCc3c([nH]c4ccccc34)[C@@H]2C1 (stereo partly drawn) | -54 | -79 | –
CCn1c2c(c3ccccc31)CCN1CCC(N(C)C(=O)c3ccccc3)C[C@@H]21 (stereo partly drawn) | -63 | -67 | –
CN(C(=O)c1cccc(C(F)(F)F)c1)C1CCN2CCc3c([nH]c4ccccc34)[C@@H]2C1 (stereo partly drawn) | -56 | -48 | inhibition (Felis catus): Active; inhibition (Canis familiaris): Active
Cc1cccc(C(=O)N[C@@H]2CCN3CCc4c([nH]c5ccccc45)[C@@H]3C2)c1 | – | -49 | –
O=C(N[C@@H]1CCN2CCc3c([nH]c4ccccc34)[C@@H]2C1)c1ccccc1 | – | 1 | –
O=C(N[C@@H]1CCN2CCc3c([nH]c4ccccc34)[C@@H]2C1)c1ccccc1Cl | – | -26 | –
c1ccc(NC2CCN3CCc4c([nH]c5ccccc45)[C@@H]3C2)cc1 (stereo partly drawn) | -25 | – | –
O=C(Nc1ccccc1)N[C@H]1CCN2CCc3c([nH]c4ccccc34)[C@@H]2C1 | -6 | – | –
Cc1ccc(C(=O)N[C@@H]2CCN3CCc4c([nH]c5ccccc45)[C@@H]3C2)cc1 | – | -18 | –
CCNC1CCN2CCc3c([nH]c4ccccc34)[C@@H]2C1 (stereo partly drawn) | – | -4 | –
O=C(N[C@@H]1CCN2CCc3c([nH]c4ccccc34)[C@@H]2C1)c1ccc(Cl)cc1 | – | -3 | –
CN(C(=O)c1cccc(F)c1)C1CCN2CCc3c([nH]c4ccccc34)[C@@H]2C1 (stereo partly drawn) | -76 | -110 | –
O=C(N[C@@H]1CCN2CCc3c([nH]c4ccccc34)[C@@H]2C1)c1ccccc1Br | – | -24 | –
O=C(c1ccccc1)N(C1CC1)C1CCN2CCc3c([nH]c4ccccc34)[C@@H]2C1 (stereo partly drawn) | – | -26 | –
c1ccc(CCNC2CCN3CCc4c([nH]c5ccccc45)[C@@H]3C2)cc1 (stereo partly drawn) | – | -16 | –
